Here are results for 18 compounds from PubChem BioAssay.

Assay [1] can be described thus: reduced viability of SK-BR-3 breast cancer cells – cell-based, 24 h, human, pilot screen (AID 572).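 Further: compound exposure lasted between 18 and 24 h rather than exactly 24 h; 100% = carrier-treated control wells.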 As to conditions: SK-BR-3 viability, CellTiter-Glo luminescence, at 10 µM, stronger effect = lower value. Background: ATP-based viability assays read luminescence as a measure of living cells.
Assay [2] is described as follows: HUVEC growth inhibition – cell-based, human, primary screen (AID 575;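 active means viability at or below 30% in both replicate assays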;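 further: 100% = median of untreated cell wells with 0.1% DMSO on each plate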). As to conditions: HUVEC proliferation, CellTiter-Glo luminescence, 72 h; at 10 µM; stronger effect = lower value. An outline of the steps: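 System: primary human umbilical vein endothelial cells; Quantity: 1250 endothelial cells in each well; Buffer or medium: supplemented EBM, 2% fetal bovine serum; Doses: one dose, 10 µM final, 0.1% DMSO; Incubation: 72 h compound incubation; Technique: ATP-based CellTiter-Glo luminescent read; Evaluation: percent of median DMSO-control luminescence; Controls: vehicle and MePR control wells.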

The nature of assay [3]: H69AR cell proliferation blockers – human, duplicate replicates, primary screen (AID 580;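 active means viability at or under a set limit in both replicates, limit being median viability minus 3 SD, cut at about 48% in these data, passing the limit was not always enough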;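 further: 100% = mean luminescence of untreated wells and 0% = no signal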). As to conditions: H69AR lung tumor cells viability, ATP luminescence, 72 h; at 10 µM; stronger effect = lower value.
A short description of assay [4]: MRP1 drug-resistance reversers in H69AR cells – cell-based, doxorubicin co-treatment, pilot screen (AID 601;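 active means viability loss from added drug above about 55%, and viability with drug at most 40%, in both replicates, limit read from the data, passing the limit was not always enough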). As to conditions: CellTiter-Glo, 72 h, at 10 µM; for differential viability (reversal): stronger effect = higher value.
Assay [5] can be described thus: yeast transport mutant growth inhibition pilot in 384-well plates, post-Golgi transport modulator project (AID 636; in the data active means inhibition above about 31%). As to conditions: absorbance 615 nm, about 18 h, stronger effect = higher value.
The nature of assay [6]: growth suppression of yeast trafficking mutant, preliminary HTS, modulators of trafficking downstream of Golgi apparatus project, 1536-format plate, OD 615 nm (AID 637; in the data active means inhibition above about 30%). As to conditions: yeast transport mutant growth, absorbance 615 nm, 18 h; stronger effect = higher value.
Where [7] appears, read: H69AR cells + 2 uM doxorubicin, measured here: viability with 2 uM doxorubicin, stronger effect = lower value.
Setting [8] is: H69AR cells, compound alone cytotoxicity.

Structures are written as SMILES. Activity calls are given as the source filed them.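 How the source made its calls, unless noted: active means viability at or below 10% of carrier control in both of two separate runs; inconclusive means viability at or below 10% in only one of the two runs; inactive means the rest.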

One may read the viability as a read-out of living cells in per cent, often relative to untreated cells. The term inhibition denotes the change of the read-out against control, counted positive when it falls.

`Cc1cc(NS(=O)(=O)c2ccc(NC(=O)COc3ccc(Cl)cc3)cc2)no1`: the viability was 100% (inactive) in assay [1]; 107% (inactive) in assay [2]; 84.1% (inactive) in assay [3]; 85.2% in assay [4] (setting [7]); 84.1% in assay [4] (setting [8]). Moreover, the differential viability (reversal) in assay [4] (H69AR cells + 2 uM doxorubicin) is -1.13% (inactive). Besides, the inhibition in assay [5] was -9.32% (inactive); in assay [6], -5.27% (inactive).
For the compound `CCN(CC)CCOC(=O)c1ccc(NC(=O)COc2cc(=O)n(CC)c3ccccc23)cc1`, the viability in assay [1] was 103% (inactive); in assay [2], 98.3% (inactive); in assay [3] it was 109% (inactive); in assay [4] (setting [7]) it was 82.1%; in assay [4] (setting [8]) it was 109%. The differential viability (reversal) in assay [4] (H69AR cells + 2 uM doxorubicin) is 26.6% (inactive). The results for the inhibition in assay [5] and in assay [6] were -2.86% (inactive) and -10% (inactive), respectively.
With `CN(Cc1nc(-c2ccncc2)no1)S(=O)(=O)c1ccc(Cl)cc1`, the viability is 115% (inactive) in assay [1]; 87.2% (inactive) in assay [2]; 88.9% (inactive) in assay [3]; 98% in assay [4] (setting [7]); 88.9% in assay [4] (setting [8]). For the same compound, in assay [4] (H69AR cells + 2 uM doxorubicin), the differential viability (reversal) was -9.07% (inactive). For the same compound, the inhibition in assay [5] is 1.78% (inactive); in assay [6] it was 13.6% (inactive).
With `CCc1nc(SCC(=O)NCc2ccco2)c2c3c(sc2n1)CCCC3`, the viability was 97% (inactive) in assay [1]; 78.8% (inactive) in assay [2]; 67.8% (inactive) in assay [3]; 77.1% in assay [4] (setting [7]); 67.8% in assay [4] (setting [8]). Further, the differential viability (reversal) in assay [4] (H69AR cells + 2 uM doxorubicin) is -9.31% (inactive). For the same compound, the inhibition in assay [5] was -3.12% (inactive); in assay [6], -3.44% (inactive).
As for `CCn1cc(C(=O)NC2CCc3ccccc32)c(=O)c2ccc(C)nc21` (centres undefined), the viability was 77% (inactive) in assay [1]; 84.3% (inactive) in assay [2]; 81.6% (inactive) in assay [3]; 91.7% in assay [4] (setting [7]); 81.6% in assay [4] (setting [8]). Also, in assay [4] (H69AR cells + 2 uM doxorubicin), the differential viability (reversal) was -10.2% (inactive). Further, the values for the inhibition in assay [5] and in assay [6] were -0.13% (inactive) and 5.41% (inactive), respectively.
As for `Cc1nnc2c3ccccc3c(-c3ccccc3)nn12`, the viability in assay [1] is 88% (inactive); in assay [2], 100% (inactive); in assay [3] it was 68.1% (inactive); in assay [4] (setting [7]) it was 25.3%; in assay [4] (setting [8]) it was 68.1%. Further, the differential viability (reversal) in assay [4] (H69AR cells + 2 uM doxorubicin) is 42.8% (inactive). Also, the inhibition in assay [5] was -6.49% (inactive); in assay [6], 3.27% (inactive).
For the compound `CC(=O)Nc1c(C(=O)O)[nH]c2ccccc12`, the viability in assay [1] is 103% (inactive); in assay [2], 97.9% (inactive); in assay [3], 104% (inactive); in assay [4] (setting [7]) it was 101%; in assay [4] (setting [8]), 104%. The differential viability (reversal) in assay [4] (H69AR cells + 2 uM doxorubicin) is 3.33% (inactive). Also, the inhibition in assay [5] is -4.46% (inactive); in assay [6], -8.36% (inactive).
For `CCC(=O)Oc1ccc(C/C(=N\O)c2ccc(O)cc2O)o1`, the viability was 85% (inactive) in assay [1]; 90.6% (inactive) in assay [2]; 52.5% (inactive) in assay [3]; 85.5% in assay [4] (setting [7]); 52.5% in assay [4] (setting [8]). The differential viability (reversal) in assay [4] (H69AR cells + 2 uM doxorubicin) is -33% (inactive). The inhibition in assay [5] was 3.01% (inactive); in assay [6], 13.8% (inactive).
As to `O=C(O)CCNC(=O)c1ccccc1`, the viability in assay [1] was 84% (inactive); in assay [2] it was 99.1% (inactive); in assay [3] it was 98.7% (inactive); in assay [4] (setting [7]), 90.7%; in assay [4] (setting [8]), 98.7%. The differential viability (reversal) in assay [4] (H69AR cells + 2 uM doxorubicin) is 7.94% (inactive). For the same compound, the figures for the inhibition in assay [5] and in assay [6] were 2.47% (inactive) and 1.17% (inactive), respectively.
As for `Cc1cc(C(=O)COC(=O)CCc2nc3ccccc3s2)c(C)n1C`, the viability in assay [1] is 94% (inactive); in assay [2] it was 116% (inactive); in assay [3], 101% (inactive); in assay [4] (setting [7]) it was 107%; in assay [4] (setting [8]), 101%. For the same compound, the differential viability (reversal) in assay [4] (H69AR cells + 2 uM doxorubicin) was -5.69% (inactive). Further, the inhibition is -3.7% (inactive) in assay [5] and -5.09% (inactive) in assay [6].
Turning to `COc1cc(C2c3c(oc4c(C)cc(C)cc4c3=O)C(=O)N2Cc2cccnc2)ccc1O` (centres undefined), the viability was 78% (inactive) in assay [1]; 69.1% (inactive) in assay [2]; 80.2% (inactive) in assay [3]; 77.6% in assay [4] (setting [7]); 80.2% in assay [4] (setting [8]). In addition, the differential viability (reversal) in assay [4] (H69AR cells + 2 uM doxorubicin) is 2.59% (inactive). In addition, the inhibition in assay [5] is 0.13% (inactive); in assay [6] it was 2.42% (inactive).
As for `CCOC(=O)Cc1csc(/C(=N/O)C(N)=O)n1`, the viability is 94% (inactive) in assay [1]; 94.7% (inactive) in assay [2]; 92.6% (inactive) in assay [3]; 97.1% in assay [4] (setting [7]); 92.6% in assay [4] (setting [8]). For the same compound, the differential viability (reversal) in assay [4] (H69AR cells + 2 uM doxorubicin) is -4.43% (inactive). Besides, the inhibition in assay [5] was -1.82% (inactive); in assay [6], -5.41% (inactive).
With `CN1CCN(S(=O)(=O)c2ccc(NC(=O)Nc3cccc(Cl)c3)cc2)CC1`, the viability in assay [1] was 96% (inactive); in assay [2], 4.34% (active); in assay [3], 65% (inactive); in assay [4] (setting [7]), 73.8%; in assay [4] (setting [8]) it was 65%. For the same compound, the differential viability (reversal) in assay [4] (H69AR cells + 2 uM doxorubicin) was -8.79% (inactive). For the same compound, the inhibition in assay [5] is -3.6% (inactive); in assay [6], 1.31% (inactive).
In the case of `C(=N/n1c2ccccc2c2ccccc21)/c1ccco1`, the viability in assay [1] was 81% (inactive); in assay [2] it was 77.9% (inactive); in assay [3] it was 86.5% (inactive); in assay [4] (setting [7]) it was 89.6%; in assay [4] (setting [8]) it was 86.5%. Also, the differential viability (reversal) in assay [4] (H69AR cells + 2 uM doxorubicin) is -3.11% (inactive). The inhibition in assay [5] is -5.19% (inactive); in assay [6], 0.49% (inactive).
On to `CC(=O)Nc1ccc(Cc2ccncc2)cc1`, for which the viability in assay [1] is 105% (inactive); in assay [2] it was 90.2% (inactive); in assay [3], 96.1% (inactive); in assay [4] (setting [7]) it was 87.3%; in assay [4] (setting [8]), 96.1%. For the same compound, in assay [4] (H69AR cells + 2 uM doxorubicin), the differential viability (reversal) was 8.84% (inactive). Further, the inhibition in assay [5] was -4.8% (inactive); in assay [6], -4.36% (inactive).
For `CCc1cccc2c3c([nH]c12)C(CC)(CC(=O)O)OCC3` (centres undefined), the viability was 113% (inactive) in assay [1]; 72% (inactive) in assay [2]; 100% (inactive) in assay [3]; 99.1% in assay [4] (setting [7]); 100% in assay [4] (setting [8]). Also, the differential viability (reversal) in assay [4] (H69AR cells + 2 uM doxorubicin) was 1.21% (inactive). Besides, the inhibition is 1.56% (inactive) in assay [5] and 0.67% (inactive) in assay [6].
For `COc1ccc(OC)c(NC(=O)CS(=O)(=O)c2ccccc2)c1`, the viability in assay [1] is 124% (inactive); in assay [2], 94.7% (inactive); in assay [3], 86.3% (inactive); in assay [4] (setting [7]), 93.7%; in assay [4] (setting [8]) it was 86.3%. Further, the differential viability (reversal) in assay [4] (H69AR cells + 2 uM doxorubicin) was -7.39% (inactive). The inhibition is -6.3% (inactive) in assay [5] and 0.91% (inactive) in assay [6].
As for `O=C(Nc1ccon1)c1cc(-c2ccccc2)nc2ccccc12`, the viability in assay [1] was 91% (inactive); in assay [2], 104% (inactive); in assay [3], 96.2% (inactive); in assay [4] (setting [7]) it was 99.4%; in assay [4] (setting [8]) it was 96.2%. Further, in assay [4] (H69AR cells + 2 uM doxorubicin), the differential viability (reversal) was -3.19% (inactive). Also, the inhibition in assay [5] is -5.95% (inactive); in assay [6], -3.27% (inactive).
